Results from ChEMBL document CHEMBL3272249, “Esters of N-tert-butylarterenol. Long-acting new bronchodilators with reduced cardiac effects” (J Med Chem, 1976).

Tests used:
Canis familiaris [1] = test: Cardiotoxicity in spontaneously respiring dog assessed as time of increase in heart rate at 20 to 100 mg/kg, iv relative to control; assay type: toxicity, organism-based, Canis lupus familiaris; set-up: dose 20-100 mg/kg, route intravenous; details: in vivo
Procedure, shortened: (§1)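 Anesthetized, spontaneously respiring dogs. Heart rate was taken from a lead II EKG, and blood pressure from the right femoral artery by transducer. The increase in heart rate (beats/min) was scored on a graded scale with more than 4 dogs per dose, and its duration was recorded. Drugs were dissolved fresh in distilled water, diluted in physiological saline and kept on ice.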

Canis familiaris [2] = test: Bronchodilator activity in dog assessed as time of inhibition of carbachol or histamine-induced bronchoconstriction at 400 to 800 mg/kg, it relative to control; assay type: functional, Canis lupus familiaris; details: dose mg/kg 400-800; route endotracheal
Procedure, shortened: (§2)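 Dog airway model: anesthetized, cannulated via a nonbreathing valve, with airway pressure changes recorded after iv carbachol (2–4 μg/kg) or histamine diphosphate (20–50 μg/kg) challenge, each agonist in different animals. Compounds were given iv, intraduodenally or intratracheally from fresh aqueous stocks diluted in saline. Duration (h) of inhibition of induced bronchoconstriction was followed, and the two agonist datasets were pooled.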

Canis familiaris [3] = test: Bronchodilator activity in dog assessed as time of inhibition of carbachol or histamine-induced bronchoconstriction at 20 to 100 mg/kg, iv relative to control; assay type: functional, Canis lupus familiaris; details: dose mg/kg 20-100; procedure, shortened: as §2
Canis familiaris [4] = test: Bronchodilator activity in dog assessed as time of inhibition of carbachol or histamine-induced bronchoconstriction at 50 to 100 mg/kg, id relative to control; assay type: functional, Canis lupus familiaris; details: dose mg/kg 50-100; route intraduodenal
Procedure, shortened: (§3)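 Anesthetized dogs with an airway cannula and a nonbreathing valve. Bronchoconstriction was induced by iv carbachol (2–4 μg/kg) or histamine diphosphate (20–50 μg/kg) and read as change in airway pressure by transducer. Each compound was tested against both agonists in different dogs, and the results were combined and averaged. Effect is % inhibition of control constriction, with at least three dogs per dose. Drugs were dissolved fresh in distilled water, diluted in saline and kept on ice.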

Canis familiaris [5] = test: Cardiotoxicity in spontaneously respiring dog assessed as degree of increase in heart rate at 20 to 100 mg/kg, iv relative to control; assay type: toxicity, organism-based, Canis lupus familiaris; set-up: dose 20-100 mg/kg, route intravenous; details: in vivo; procedure, shortened: as §1
Canis familiaris [6] = test: Bronchodilator activity in dog assessed as degree of inhibition of carbachol or histamine-induced bronchoconstriction at 400 to 800 mg/kg, it relative to control; assay type: functional, Canis lupus familiaris; details: dose mg/kg 400-800; route endotracheal
Procedure, shortened: (§4)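 Anesthetized dogs, trachea cannulated with a nonbreathing valve. Bronchoconstriction induced by iv carbachol (2–4 μg/kg) or histamine diphosphate (20–50 μg/kg) in separate animals, and airway pressure recorded by transducer. Drug stocks were made fresh in distilled water, diluted in saline and kept on ice. Read-out was percent inhibition of control constriction, averaged over at least three dogs per dose at the higher dose. Carbachol and histamine data were combined.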

Canis familiaris [7] = test: Bronchodilator activity in dog assessed as degree of inhibition of carbachol or histamine-induced bronchoconstriction at 20 to 100 mg/kg, iv relative to control; assay type: functional, Canis lupus familiaris; details: dose mg/kg 20-100; procedure, shortened: as §4
Canis familiaris [8] = test: Bronchodilator activity in dog assessed as degree of inhibition of carbachol or histamine-induced bronchoconstriction at 50 to 100 mg/kg, id relative to control; assay type: functional, Canis lupus familiaris; details: dose mg/kg 50-100; route intraduodenal; procedure, shortened: as §4
Canis familiaris [9] = test: Bronchodilator activity in dog assessed as time of inhibition of carbachol or histamine-induced bronchoconstriction at 5 mg/kg, iv relative to control; assay type: functional, Canis lupus familiaris; procedure, shortened: as §3
Canis familiaris [10] = test: Bronchodilator activity in dog assessed as time of inhibition of carbachol or histamine-induced bronchoconstriction at 50 mg/kg, id relative to control; assay type: functional, Canis lupus familiaris; details: route intraduodenal; procedure, shortened: as §3
Canis familiaris [11] = test: Bronchodilator activity in dog assessed as degree of inhibition of carbachol or histamine-induced bronchoconstriction at 5 mg/kg, iv relative to control; assay type: functional; details: Canis lupus familiaris; procedure, shortened: as §4
Canis familiaris [12] = test: Bronchodilator activity in dog assessed as degree of inhibition of carbachol or histamine-induced bronchoconstriction at 50 mg/kg, id relative to control; assay type: functional; details: Canis lupus familiaris, route intraduodenal; procedure, shortened: as §4
Canis familiaris [13] = test: Cardiotoxicity in spontaneously respiring dog assessed as degree of increase in heart rate at 200 mg/kg, iv relative to control; assay type: toxicity, organism-based, Canis lupus familiaris; set-up: dose 200 mg/kg, route intravenous; details: in vivo; procedure, shortened: as §1
Canis familiaris [14] = test: Cardiotoxicity in spontaneously respiring dog assessed as time of increase in heart rate at 200 mg/kg, iv relative to control; assay type: toxicity, organism-based, Canis lupus familiaris; set-up: dose 200 mg/kg, route intravenous; details: in vivo; procedure, shortened: as §1
Canis familiaris [15] = test: Bronchodilator activity in dog assessed as time of inhibition of carbachol or histamine-induced bronchoconstriction at 200 mg/kg, iv relative to control; assay type: functional, Canis lupus familiaris; procedure, shortened: as §2
Canis familiaris [16] = test: Bronchodilator activity in dog assessed as time of inhibition of carbachol or histamine-induced bronchoconstriction at 100 to 200 mg/kg, id relative to control; assay type: functional, Canis lupus familiaris; details: dose mg/kg 100-200; route intraduodenal; procedure, shortened: as §2
Canis familiaris [17] = test: Bronchodilator activity in dog assessed as time of inhibition of carbachol or histamine-induced bronchoconstriction at 430 to 860 mg/kg, it relative to control; assay type: functional, Canis lupus familiaris; details: dose mg/kg 430-860; route endotracheal; procedure, shortened: as §3
Canis familiaris [18] = test: Bronchodilator activity in dog assessed as degree of inhibition of carbachol or histamine-induced bronchoconstriction at 200 mg/kg, iv relative to control; assay type: functional; details: Canis lupus familiaris; procedure, shortened: as §4
Canis familiaris [19] = test: Bronchodilator activity in dog assessed as degree of inhibition of carbachol or histamine-induced bronchoconstriction at 100 to 200 mg/kg, id relative to control; assay type: functional, Canis lupus familiaris; details: dose mg/kg 100-200; route intraduodenal; procedure, shortened: as §4
Canis familiaris [20] = test: Bronchodilator activity in dog assessed as degree of inhibition of carbachol or histamine-induced bronchoconstriction at 430 to 860 mg/kg, it relative to control; assay type: functional, Canis lupus familiaris; details: dose mg/kg 430-860; route endotracheal; procedure, shortened: as §4
Canis familiaris [21] = test: Cardiotoxicity in spontaneously respiring dog assessed as degree of increase in heart rate at 100 to 200 mg/kg, iv relative to control; assay type: toxicity, organism-based, Canis lupus familiaris; set-up: dose 100-200 mg/kg, route intravenous; details: in vivo; procedure, shortened: as §1
Canis familiaris [22] = test: Cardiotoxicity in spontaneously respiring dog assessed as time of increase in heart rate at 100 to 200 mg/kg, iv relative to control; assay type: toxicity, organism-based, Canis lupus familiaris; set-up: dose 100-200 mg/kg, route intravenous; details: in vivo; procedure, shortened: as §1
Canis familiaris [23] = test: Bronchodilator activity in dog assessed as time of inhibition of carbachol or histamine-induced bronchoconstriction at 100 to 200 mg/kg, iv relative to control; assay type: functional, Canis lupus familiaris; details: dose mg/kg 100-200; procedure, shortened: as §2
Canis familiaris [24] = test: Bronchodilator activity in dog assessed as degree of inhibition of carbachol or histamine-induced bronchoconstriction at 100 to 200 mg/kg, iv relative to control; assay type: functional, Canis lupus familiaris; details: dose mg/kg 100-200; procedure, shortened: as §4

CC(C)(C)NC[C@H](O)c1ccc(OC(=O)C(C)(C)C)c(OC(=O)C(C)(C)C)c1.Cl
Time (Canis familiaris [1]): < 2 h
Time (Canis familiaris [2]): <2 h
Time (Canis familiaris [3]): 3 h
Time (Canis familiaris [4]): 3 h
Activity (Canis familiaris [5]): 20 beats/min
inhibition (INH) (Canis familiaris [6]): 45%
inhibition (INH) (Canis familiaris [7]): >70%
inhibition (INH) (Canis familiaris [8]): >70%

CC(C)(C)NC[C@H](O)c1ccc(OC(=O)C2(C)CC2)c(OC(=O)C2(C)CC2)c1.Cl
Time (Canis familiaris [9]): <1 h
Time (Canis familiaris [10]): 2 h
inhibition in vivo at 5 mg/kg (Canis familiaris [11]): 45%
inhibition in vivo at 50 mg/kg (Canis familiaris [12]): 45%

CC(C)(C)CC(=O)Oc1ccc([C@@H](O)CNC(C)(C)C)cc1OC(=O)CC(C)(C)C.Cl
Activity (Canis familiaris [13]): 20%
Time (Canis familiaris [14]): < 1 h
Time (Canis familiaris [15]): >4 h
Time (Canis familiaris [16]): <5 h
Time (Canis familiaris [17]): <3 h
inhibition in vivo at 200 mg/kg (Canis familiaris [18]): > 70%
inhibition (INH) (Canis familiaris [19]): 45%
inhibition (INH) (Canis familiaris [20]): 20%

CC(C)(C)NC[C@H](O)c1ccc(OC(=O)C2CCCCC2)c(OC(=O)C2CCCCC2)c1.Cl
Activity (Canis familiaris [21]): 20%
Time (Canis familiaris [22]): < 3 h
Time (Canis familiaris [23]): <5 h
inhibition (INH) (Canis familiaris [24]): 45%
